The values that follow come from ChEMBL document CHEMBL2034940, “Synthesis of N6-alkyl(aryl)-2-alkyl(aryl)thioadenosines as antiplatelet agents” (Eur J Med Chem, 2012).

Test [1] concerns Platelet. The test can be described thus: Inhibition of ADP-induced platelet aggregation in human platelet rich plasma incubated 1 min prior ADP induction measured after 3 mins by Born's method using aggregometer. In kind it is functional, cell-free. The settings on record: for IC50: Homo sapiens, Platelet, Plasma. In outline:
(§1)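 Citrated (3.8% sodium citrate, 1:9) venous blood from healthy donors free of aspirin/NSAIDs for at least 14 days. PRP prepared by centrifugation, with PPP as the baseline blank. Compound in DMSO (below 0.5% final) added to 500 µL PRP 1 min before 10 µM ADP (final), at 37 °C. Aggregation is the maximum tracing height over at least 3 min, expressed as % inhibition versus vehicle. IC50 comes from non-linear regression, mean ± S.E.M., n = 3.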

Test [2] concerns Platelet. As to the kind of experiment: Inhibition of ADP-induced platelet aggregation in human platelet rich plasma assessed as platelet aggregation at 300 uM incubated 1 min prior ADP induction measured after 3 mins by Born's method using aggregometry relative to control. The arrangement: scale not given: the % may be the effect or the level left. It counts as functional. The essentials: (§2)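 Human citrated PRP from drug-free healthy donors, with PPP as the blank, in an aggregometer at 37 °C. Compound added at 300 µM final in DMSO (below 0.5%) for 1 min, then 10 µM ADP final. Maximum aggregation tracing height read over at least 3 min and compared with the DMSO vehicle control.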

For test [3], the system named is Platelet. The test can be described thus: Inhibition of ADP-induced platelet aggregation in human platelet rich plasma at 300 uM incubated 1 min prior ADP induction measured after 3 mins by Born's method using aggregometer relative to control. It counts as functional. The essentials:
as §2

For test [4], the system named is Platelet. As to the kind of experiment: Inhibition of arachidonic acid-induced platelet aggregation in human platelet rich plasma incubated 1 min prior arachidonic acid induction measured after 3 mins by Born's method using aggregometer. In kind it is functional, cell-free. Particulars: for IC50: Homo sapiens, Platelet, Plasma. In outline: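 Citrated PRP from healthy volunteers free of aspirin/NSAIDs for at least 14 days, with PPP as the baseline blank. Compound in DMSO (below 0.5% final) preincubated 1 min in 500 µL PRP at 37 °C, then 0.5 mM arachidonic acid (final) added. Maximum aggregation height over at least 3 min gives % inhibition versus vehicle. IC50 by non-linear regression, mean ± S.E.M. of 3 experiments.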

Test [5] has as its system Platelet. As to the kind of experiment: Inhibition of ADP-induced platelet aggregation in human platelet rich plasma. In kind it is functional, cell-free. In outline:
as §1

`CCSc1nc(NCc2ccccc2)c2ncn([C@@H]3O[C@H](CO)[C@@H](O)[C@H]3O)c2n1`: in test [1], the “inhibition (INH)” value is listed as more than 50%.
A word on the inhibition: it is the share of the control response that was lost under treatment. For the compound `CCCCCCNc1nc(SCC)nc2c1ncn2[C@@H]1O[C@H](CO)[C@@H](O)[C@H]1O`, the Activity in test [2] was determined as 57%. In test [3], this compound registered an inhibition at 300 µM of less than 50%.
Turning to `CCCCCCNc1nc(SCCC)nc2c1ncn2[C@@H]1O[C@H](CO)[C@@H](O)[C@H]1O`, in test [1], the “inhibition (INH)” value is on record as more than 50%.
Consider `CCCCCCNc1nc(SCCCC)nc2c1ncn2[C@@H]1O[C@H](CO)[C@@H](O)[C@H]1O`, for which the Activity in test [2] worked out at 66%. The compound also had an inhibition at 300 µM in test [3] of less than 50%.
Turning to `CCSc1nc(NC2CCCCC2)c2ncn([C@@H]3O[C@H](CO)[C@@H](O)[C@H]3O)c2n1`, the “inhibition (INH)” value in test [1] is reported as more than 50%.
On the same count and under the same terms, for `CCCSc1nc(NC2CCCCC2)c2ncn([C@@H]3O[C@H](CO)[C@@H](O)[C@H]3O)c2n1` the value was more than 50%; for `CC(C)Sc1nc(NC2CCCCC2)c2ncn([C@@H]3O[C@H](CO)[C@@H](O)[C@H]3O)c2n1`, more than 50%.
As usually defined, the IC50 is the point on the concentration scale where inhibition reaches its midpoint. For `CCCCSc1nc(NC2CCCCC2)c2ncn([C@@H]3O[C@H](CO)[C@@H](O)[C@H]3O)c2n1`, in test [1], the “inhibition (INH)” value was more than 50% and the IC50 worked out at 83 µM.
For `CCCCN(CCCC)c1nc(SCC)nc2c1ncn2[C@@H]1O[C@H](CO)[C@@H](O)[C@H]1O`, the Activity in test [2] is given as 77%. Also, the inhibition at 300 µM in test [3] is less than 50%.
As to `CSc1nc(NCc2ccccc2)c2ncn([C@@H]3O[C@H](CO)[C@@H](O)[C@H]3O)c2n1`, in test [2], the Activity was determined as 52%. This compound also displayed an inhibition at 300 µM in test [3] of less than 50%.
`CCCSc1nc(NCc2ccccc2)c2ncn([C@@H]3O[C@H](CO)[C@@H](O)[C@H]3O)c2n1`: in test [1], the “inhibition (INH)” value is more than 50%.
For the compound `CCCCSc1nc(NCc2ccccc2)c2ncn([C@@H]3O[C@H](CO)[C@@H](O)[C@H]3O)c2n1`, in test [1], the “inhibition (INH)” value is given as more than 50%.
Turning to `CSc1nc(NCc2ccc(C)cc2)c2ncn([C@@H]3O[C@H](CO)[C@@H](O)[C@H]3O)c2n1`, the Activity in test [2] is recorded as 77%. The same compound came in with an inhibition at 300 µM in test [3] of less than 50%.
Turning to `CCSc1nc(NCc2ccc(C)cc2)c2ncn([C@@H]3O[C@H](CO)[C@@H](O)[C@H]3O)c2n1`, in test [2], the Activity is reported as 88%. This compound also registered an inhibition at 300 µM in test [3] of less than 50%.
On the same counts, the results for `COc1ccc(CNc2nc(SC)nc3c2ncn3[C@@H]2O[C@H](CO)[C@@H](O)[C@H]2O)cc1` are 69% and less than 50%.
On the same counts, the results for `CCSc1nc(NCc2ccc(OC)cc2)c2ncn([C@@H]3O[C@H](CO)[C@@H](O)[C@H]3O)c2n1` are 74% and less than 50%.
Regarding `CCCSc1nc(NCc2ccc(OC)cc2)c2ncn([C@@H]3O[C@H](CO)[C@@H](O)[C@H]3O)c2n1`, in test [1], the “inhibition (INH)” value is reported as more than 50%.
With `CSc1nc(NCCc2ccccc2)c2ncn([C@@H]3O[C@H](CO)[C@@H](O)[C@H]3O)c2n1`, in test [1], the “inhibition (INH)” value was more than 50% and the IC50 was determined as 36 µM. In test [4], the “inhibition (INH)” value is listed as more than 50% and half-maximal inhibition (IC50) was put at 3 µM.
Take `CCSc1nc(NCCc2ccccc2)c2ncn([C@@H]3O[C@H](CO)[C@@H](O)[C@H]3O)c2n1`: the “inhibition (INH)” value in test [1] and in test [4] was more than 50% throughout. Moreover, the results for the IC50 in test [1] and in test [4] were 29 µM and 30 µM, respectively.
Turning to `CCCSc1nc(NCCc2ccccc2)c2ncn([C@@H]3O[C@H](CO)[C@@H](O)[C@H]3O)c2n1`, in test [1], the “inhibition (INH)” value is on record as more than 50% and half-maximal inhibition (IC50) was put at 52 µM. Further, in test [4], the “inhibition (INH)” value is listed as more than 50% and the IC50 came to 44 µM.
As for `CCCCSc1nc(NCCc2ccccc2)c2ncn([C@@H]3O[C@H](CO)[C@@H](O)[C@H]3O)c2n1`, in test [1], the “inhibition (INH)” value was more than 50% and the IC50 came to 59 µM. The inhibition (INH) in test [4] is less than 50%.
As to `OC[C@H]1O[C@@H](n2cnc3c(NCCc4ccccc4)nc(Sc4ccccc4)nc32)[C@H](O)[C@@H]1O`, the Activity in test [2] is 57%. Further, the inhibition at 300 µM in test [3] was less than 50%.
For `OC[C@H]1O[C@@H](n2cnc3c(NCCc4ccccc4)nc(SCc4ccccc4)nc32)[C@H](O)[C@@H]1O` the same measures were 57% and less than 50%.
As for `COc1ccc(CCNc2nc(SC)nc3c2ncn3[C@@H]2O[C@H](CO)[C@@H](O)[C@H]2O)cc1`, in test [1], the “inhibition (INH)” value is more than 50%.
On to `CCSc1nc(NCCc2ccc(OC)cc2)c2ncn([C@@H]3O[C@H](CO)[C@@H](O)[C@H]3O)c2n1`, for which, in test [1], the “inhibition (INH)” value was more than 50% and it took 89 µM to reach half-maximal inhibition (IC50).
For the compound `CCCSc1nc(NCCc2ccc(OC)cc2)c2ncn([C@@H]3O[C@H](CO)[C@@H](O)[C@H]3O)c2n1`, the “inhibition (INH)” value in test [1] is given as more than 50%.
On to `CCCCSc1nc(NCCc2ccc(OC)cc2)c2ncn([C@@H]3O[C@H](CO)[C@@H](O)[C@H]3O)c2n1`, for which, in test [1], the “inhibition (INH)” value was more than 50% and the half-inhibitory concentration (IC50) is 93 µM.
`COc1cccc(CCNc2nc(SC)nc3c2ncn3[C@@H]2O[C@H](CO)[C@@H](O)[C@H]2O)c1`: the Activity in test [2] is listed as 71%. The same compound showed an inhibition at 300 µM in test [3] of less than 50%.
For the compound `CCSc1nc(NCCc2cccc(OC)c2)c2ncn([C@@H]3O[C@H](CO)[C@@H](O)[C@H]3O)c2n1`, the “inhibition (INH)” value in test [1] was more than 50%; in test [4], less than 50%. The compound also returned an IC50 in test [1] of 38 µM.
For `CCCSc1nc(NCCc2cccc(OC)c2)c2ncn([C@@H]3O[C@H](CO)[C@@H](O)[C@H]3O)c2n1`, in test [1], the “inhibition (INH)” value was more than 50% and half-maximal inhibition (IC50) was put at 69 µM.
Turning to `CCCCSc1nc(NCCc2cccc(OC)c2)c2ncn([C@@H]3O[C@H](CO)[C@@H](O)[C@H]3O)c2n1`, the Activity in test [2] amounted to 85%. Further, in test [3], the inhibition at 300 µM is less than 50%.
Consider `CCSc1nc(NC(C)c2ccccc2)c2ncn([C@@H]3O[C@H](CO)[C@@H](O)[C@H]3O)c2n1` (some centres not stated), for which the “inhibition (INH)” value in test [1] is more than 50%.
`CSCCNc1nc(SCCC(F)(F)F)nc2c1ncn2[C@@H]1O[C@H](COP(=O)(O)OP(=O)(O)C(Cl)(Cl)P(=O)(O)O)[C@@H](O)[C@H]1O` [CANGRELOR TETRASODIUM] yielded an IC50 in test [5] of 0.0004 µM.
